Source: ChEMBL document CHEMBL1828544, “Structural modification of honokiol, a biphenyl occurring in Magnolia officinalis: the evaluation of honokiol analogues as inhibitors of angiogenesis and for their cytotoxicity and structure-activity relationship” (J Med Chem, 2011)
Active and inactive are the calls of the source. No cut-off for these calls is given here.

Key:
HUVEC = assay: Antiproliferative activity against human HUVEC cells after 24 hrs by MTT assay; type: functional, cell-based
Method in brief: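 Primary HUVECs grown on gelatin in M-199 with 20% FBS, 10 ng/mL bFGF, 2 ng/mL VEGF, 5% CO2, 37 °C. Cells (5 × 10^3/well) exposed to a range of compound concentrations for 24 h. MTT added for 3 h, formazan dissolved in DMSO, absorbance read at 570 nm. IC50 from percentage growth versus untreated control.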

A549 = assay: Antiproliferative activity against human A549 cells after 24 hrs by MTT assay; type: functional, cell-based; conditions: A549, 24 h
Method in brief: (§1)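 Cells (5 × 10^3/well) kept at 37 °C, 5% CO2 and treated with varied compound concentrations for 24 h. MTT given for a further 3 h, precipitate dissolved in DMSO, absorbance taken at 570 nm. IC50 calculated from percentage growth relative to untreated control.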

HepG2 = assay: Antiproliferative activity against human HepG2 cells after 24 hrs by MTT assay; type: functional, cell-based; conditions: HepG2, 24 h; method in brief: as §1
[1] = Antiproliferative activity against mouse LL/2 cells after 24 hrs by MTT assay; type: functional, cell-based; conditions: Lewis lung carcinoma; method in brief: as §1
Danio rerio [2] = organism: Danio rerio; assay: Antiangiogenic activity in fli-1:enhanced GFP expressing transgenic zebrafish embryo assessed as inhibition of neovacularisation at 40 uM after 24 hrs relative to control; type: functional
Method in brief: (§2)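 fli-1:EGFP transgenic zebrafish embryos sorted at about 6 hpf (6 per well), exposed in embryo water to compound at 5–40 μM for 24 h. Then anesthetized with 0.05% 2-phenoxyethanol, photographed and quantified.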

Danio rerio [3] = organism: Danio rerio; assay: Antiangiogenic activity in fli-1:enhanced GFP expressing transgenic zebrafish embryo assessed as inhibition of neovacularisation at 5 uM after 24 hrs relative to control; type: functional; method in brief: as §2
Danio rerio [4] = organism: Danio rerio; assay: Antiangiogenic activity in fli-1:enhanced GFP expressing transgenic zebrafish embryo assessed as inhibition of neovacularisation at 10 uM after 24 hrs relative to control; type: functional; method in brief: as §2
Danio rerio [5] = organism: Danio rerio; assay: Antiangiogenic activity in fli-1:enhanced GFP expressing transgenic zebrafish embryo assessed as inhibition of neovacularisation at 20 uM after 24 hrs relative to control; type: functional; method in brief: as §2

Row | IC50 (A549) | IC50 (HepG2) | SMILES | IC50 (HUVEC) | IC50 [1] | inhibition (INH) (Danio rerio [2]) | inhibition (Danio rerio [3]) | inhibition (INH) (Danio rerio [4]) | inhibition (INH) (Danio rerio [5]) | inhibition (INH) (Danio rerio [3]) | inhibition (Danio rerio [4])
1 | > 100 µM | > 100 µM | C=CCc1cc(-c2cccc([N+](=O)[O-])c2)ccc1OC | > 100 µM | > 100 µM |  |  |  |  |  | 
2 | > 100 µM | 91 µM | C=CC(C)(C)c1cc(-c2ccc(OC)cc2)ccc1O | > 100 µM | > 100 µM |  |  |  |  |  | 
3 | 76 µM | 60.3 µM | C=CCc1cc(-c2ccc(C(F)(F)F)cc2)ccc1O | 74 µM | 74.8 µM | <25% | inactive | <25% | <25% |  | 
4 | 66 µM | > 100 µM | C=CCc1cc(-c2cccc(SC)c2)ccc1O | > 100 µM | > 100 µM |  |  |  |  |  | 
5 | 53.2 µM | 63.5 µM | C=CCc1ccc(OC(C)C)c(-c2ccc(O)c(CC=C)c2)c1 | 65.5 µM | 48.4 µM | <25% |  | <25% | <25% | <25% | 
6 | > 100 µM | > 100 µM | C=CCc1cc(-c2cccc(OC)c2)ccc1O | > 100 µM | > 100 µM |  |  |  |  |  | 
7 | > 100 µM | 62.3 µM | C=CCc1ccc(O)c(-c2cccc([N+](=O)[O-])c2)c1 | 79.1 µM | 61.4 µM |  | inactive | <25% | <25% |  | 
8 | 75.6 µM | 69.2 µM | C=CCc1cc(-c2ccc(OC)cc2)cc(CC=C)c1O | > 100 µM | 60.3 µM | <25% | inactive | <25% | <25% |  | 
9 | 59.7 µM | 52.4 µM | C=CCc1cc(-c2ccccc2C(F)(F)F)ccc1O | 82 µM | 60.3 µM | <25% | inactive | <25% | <25% |  | 
10 | > 85.8 µM | > 85.2 µM | C=CCc1cc(C=O)c(OCC(=O)OCC)c(-c2ccc(OCC(=O)OCC)c(CC=C)c2)c1 | 86.9 µM | 26.1 µM |  |  |  |  |  | 
11 | > 114 µM | > 114 µM | C=CCc1ccc(OC(C)C)c(-c2ccc(OC(C)C)c(CC=C)c2)c1 | > 100 µM | > 114 µM |  |  |  |  |  | 
12 | > 100 µM | > 100 µM | C=CCc1cc(-c2ccc(OC)cc2)ccc1O | > 100 µM | > 100 µM |  |  |  |  |  | 
13 | > 124 µM | > 124 µM | C=CCc1ccc(OCC)c(-c2ccc(OCC)c(CC=C)c2)c1 | > 100 µM | > 124 µM |  |  |  |  |  | 
14 | > 100 µM | > 100 µM | C=CCc1cc(-c2ccccc2)ccc1O | > 100 µM | > 100 µM |  |  |  |  |  | 
15 | > 91.3 µM | 68.9 µM | C=CCc1ccc(OCC(=O)OCC)c(-c2ccc(OCC(=O)OCC)c(CC=C)c2)c1 | > 100 µM | > 91.3 µM |  |  |  |  |  | 
16 | > 100 µM | > 100 µM | C=CCc1cc(-c2cc(F)cc(F)c2)ccc1O | 80 µM | 78.2 µM | <25% |  | <25% | <25% | <25% | 
17 | > 100 µM | > 100 µM | C=CCc1cc(-c2cccc([N+](=O)[O-])c2)ccc1O | > 100 µM | > 100 µM |  |  |  |  |  | 
18 | 64 µM | 56 µM | C=CC(C)(C)c1cc(-c2cccc([N+](=O)[O-])c2)ccc1O | 77 µM | 45.1 µM | <25% | inactive |  | <25% |  | inactive
19 |  | 57.5 µM | C=CCc1ccc(OC)c(-c2ccc(O)c(CC=C)c2)c1 | 61.8 µM | 108 µM |  |  |  |  |  | 

Row | IC50 (A549) | IC50 (HepG2) | SMILES | IC50 (HUVEC) | IC50 [1] | inhibition (INH) (Danio rerio [2]) | inhibition (Danio rerio [3]) | inhibition (INH) (Danio rerio [4]) | inhibition (INH) (Danio rerio [5]) | inhibition (INH) (Danio rerio [3]) | inhibition (Danio rerio [4])
20 | 95.4 µM | > 100 µM | C=CCc1ccc(OC)c(-c2ccc(OC)cc2)c1 | > 100 µM | 71.1 µM |  |  |  |  |  | 
21 | 76.2 µM | 89 µM | C=CCc1ccc(O)c(-c2ccc(O)cc2)c1 | 64.3 µM | > 100 µM |  | inactive | <25% | <25% |  | 
22 | > 123 µM | > 123 µM | C=CCc1cc(CO)c(O)c(-c2cc(CO)c(O)c(CC=C)c2)c1 | > 100 µM | > 123 µM |  |  |  |  |  | 
23 | > 114 µM | > 114 µM | C=CCc1ccc(OCCC)c(-c2ccc(OCCC)c(CC=C)c2)c1 | > 100 µM | > 114 µM |  |  |  |  |  | 
24 | 42.7 µM | 48.4 µM | C=CCc1ccc(O)c(-c2ccc(OC(C)C)c(CC=C)c2)c1 | 70.5 µM | 49.1 µM |  | inactive | <25% | <25% |  | 
25 | 73 µM | 58.3 µM | C=CCc1cc(-c2cccc(C(F)(F)F)c2)ccc1O | 76 µM | 65.9 µM |  |  |  |  |  | 
26 | 39 µM | 28.5 µM | C=CCc1cc(C=O)c(OCC)c(-c2ccc(OCC)c(CC=C)c2)c1 | 37.9 µM | 31.9 µM | <25% | inactive | <25% | <25% |  | 
27 | > 100 µM | 60.1 µM | C=CCc1cc(-c2cccc(NC(C)=O)c2)ccc1OC | > 100 µM | 65.1 µM |  |  |  |  |  | 
28 | > 100 µM | > 100 µM | C=CCOc1ccc(-c2ccc(OC)cc2)cc1CC=C | > 100 µM | > 100 µM |  |  |  |  |  | 
29 |  | > 136 µM | C=CCc1ccc(OC)c(-c2ccc(OC)c(CC=C)c2)c1 | > 100 µM | > 136 µM |  |  |  |  |  | 
30 | > 100 µM | 89 µM | C=CCc1cc(-c2ccc(C(F)(F)F)cc2)ccc1OC | > 100 µM | 78.8 µM |  |  |  |  |  | 
31 | > 100 µM | > 100 µM | C=CCc1cc(-c2ccc(OC)c(OC)c2)ccc1O | > 100 µM | > 100 µM |  |  |  |  |  | 
32 | > 100 µM | > 100 µM | C=CCOc1ccc(-c2cccc([N+](=O)[O-])c2)cc1CC=C | > 100 µM | > 100 µM |  |  |  |  |  | 
33 | > 100 µM | > 100 µM | C=CCc1cc(-c2ccc(F)cc2)ccc1O | > 100 µM | > 100 µM |  |  |  |  |  | 
34 | > 100 µM | > 100 µM | C=CCc1cc(-c2ccc(OC)cc2OC)ccc1O | > 100 µM | > 100 µM |  |  |  |  |  | 
35 | > 135 µM | > 135 µM | C=CCc1cc(CO)c(O)c(-c2ccc(O)c(CC=C)c2)c1 | > 100 µM | > 135 µM |  |  |  |  |  | 
36 | 42.6 µM | 53.9 µM | C=CCc1cc(C=O)c(OC)c(-c2ccc(OC)c(CC=C)c2)c1 | 39.1 µM | 40.8 µM | <25% |  | <25% | <25% | <25% | 
37 | 80 µM | 80.5 µM | C=CCc1cc(-c2cccc([N+](=O)[O-])c2)cc(CC=C)c1O | > 100 µM | 56.5 µM | <25% | inactive | <25% | <25% |  | 
38 | > 100 µM | > 100 µM | C=CCc1cc(-c2ccc(OC)cc2)ccc1OC | > 100 µM | > 100 µM |  |  |  |  |  | 

Row | SMILES | IC50 (A549) | IC50 (HepG2) | IC50 (HUVEC) | IC50 [1] | inhibition (INH) (Danio rerio [2]) | inhibition (Danio rerio [3]) | inhibition (INH) (Danio rerio [4]) | inhibition (INH) (Danio rerio [5]) | inhibition (INH) (Danio rerio [3]) | inhibition (Danio rerio [4])
39 | C=CCc1ccc(OCC)c(-c2ccc(O)c(CC=C)c2)c1 | 81.6 µM | 71.5 µM | 68.2 µM | 67.6 µM |  |  |  |  |  | 
40 | C=CCc1ccc(O)c(-c2ccc(OCCC)c(CC=C)c2)c1 | 82.4 µM | > 130 µM | 89.3 µM | 64.8 µM |  |  |  |  |  | 
41 | C=CCc1ccc(OCCC)c(-c2ccc(O)c(CC=C)c2)c1 | 53.8 µM | 49.9 µM | 73.3 µM | 45.8 µM | <25% | inactive | <25% | <25% |  | 
42 | C=CCc1ccc(O)c(-c2ccc(OCC)c(CC=C)c2)c1 | 51 µM | 73.8 µM | 67.1 µM | 61.6 µM |  |  |  |  |  | 
43 | C=CCc1ccc(OC)c(-c2cccc([N+](=O)[O-])c2)c1 | > 100 µM | > 100 µM | > 100 µM | 89.4 µM |  |  |  |  |  | 
